In the library only some 3.1% were active in any assay of this set; here they are far more common.
KCNK3 inh: human KCNK3 channel inhibition, primary screen. actives 0.84% (n = 340,000). AID 602410. B-score at 10 µM. CHO-KCNK3 thallium flux, FluxOR fluorescence; active compounds read low. O14649;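 active = B-score under library mean minus 4 SD, starting fluorescence ratio at most library mean plus 5 SD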;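 also: more negative B-score means stronger inhibition of thallium flux through KCNK3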
hERG protect: compounds protecting human hERG from proarrhythmic drug block; activation (rescue from dofetilide block), less the hit threshold, % at 10 µM; actives 0.51% (n = 310,000); CHO-hERG, FluxOR thallium flux, dofetilide IC70 present; Q12809;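 active = activation above the mean of controls blocked by dofetilide plus 5 SD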;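 also: thallium influx through hERG after potassium depolarization seen as dye fluorescence rise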
Target sequence (Q12809 whole entry, looked up): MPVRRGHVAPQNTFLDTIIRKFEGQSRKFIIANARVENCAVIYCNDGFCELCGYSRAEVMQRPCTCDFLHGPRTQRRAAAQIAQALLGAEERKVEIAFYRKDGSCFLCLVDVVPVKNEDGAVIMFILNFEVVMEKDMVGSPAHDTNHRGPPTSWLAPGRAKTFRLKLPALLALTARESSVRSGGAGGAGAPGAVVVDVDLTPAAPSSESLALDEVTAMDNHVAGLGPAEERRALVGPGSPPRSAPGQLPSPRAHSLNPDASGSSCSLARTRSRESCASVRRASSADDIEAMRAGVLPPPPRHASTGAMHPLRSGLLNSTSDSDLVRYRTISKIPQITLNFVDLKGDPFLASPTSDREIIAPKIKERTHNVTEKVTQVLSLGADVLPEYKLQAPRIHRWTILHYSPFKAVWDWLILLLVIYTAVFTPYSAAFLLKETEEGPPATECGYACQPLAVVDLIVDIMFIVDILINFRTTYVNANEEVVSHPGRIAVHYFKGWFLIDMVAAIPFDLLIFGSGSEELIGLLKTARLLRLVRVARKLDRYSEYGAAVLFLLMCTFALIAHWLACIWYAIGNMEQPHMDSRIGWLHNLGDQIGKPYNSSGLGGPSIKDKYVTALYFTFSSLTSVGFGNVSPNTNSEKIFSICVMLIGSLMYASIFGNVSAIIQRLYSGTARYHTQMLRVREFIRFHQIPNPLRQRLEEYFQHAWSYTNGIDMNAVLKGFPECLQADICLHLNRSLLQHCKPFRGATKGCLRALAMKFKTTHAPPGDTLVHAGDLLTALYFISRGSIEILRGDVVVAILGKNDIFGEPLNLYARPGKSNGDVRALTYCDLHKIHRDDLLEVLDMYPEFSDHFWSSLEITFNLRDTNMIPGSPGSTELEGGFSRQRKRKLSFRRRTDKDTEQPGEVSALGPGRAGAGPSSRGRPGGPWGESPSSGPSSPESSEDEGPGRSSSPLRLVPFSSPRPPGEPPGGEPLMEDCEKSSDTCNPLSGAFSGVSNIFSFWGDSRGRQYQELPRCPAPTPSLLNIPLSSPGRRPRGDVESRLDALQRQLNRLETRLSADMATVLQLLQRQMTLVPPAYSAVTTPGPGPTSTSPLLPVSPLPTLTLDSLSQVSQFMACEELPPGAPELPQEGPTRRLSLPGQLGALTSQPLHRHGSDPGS
KCNK9 block: inhibitors of human KCNK9 two-pore domain potassium channel | HEK293 KCNK9, FluxOR thallium flux fluorescence; active compounds read low | actives 1.2% (n = 310,000) | B-score at 10 µM;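 active = ratio B-score over 3 SD below the library mean, with starting fluorescence within 5 SD of its mean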;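 also: negative B-score means less thallium flux so channel inhibition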
KCNQ1 act: potentiates or activates the human KCNQ1 potassium channel. P51787. CHO-K1 KCNQ1, thallium flux FluxOR fluorescence; active compounds read high. B-score at 10 µM. actives 0.35% (n = 310,000). AID 2648;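 active = fluorescence ratio B-score, a plate-corrected score, at least three library SD, with initial intensity B-score within 5 SD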
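System: CHO-K1 cells stably expressing KCNQ1 / Medium: assay buffer for compound exposure, DMSO matched across wells / Reagent: thallium- and potassium-containing depolarizing buffer / Compound: one concentration, matched DMSO / Incubation: 20 min compound pretreatment at room temperature / Measured by: kinetic FluxOR fluorescence, 10 s baseline plus 110 s post-stimulus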
KCNQ1 inh: human KCNQ1 channel inhibition | P51787 | B-score at 10 µM | CHO-K1 KCNQ1, FluxOR thallium flux fluorescence; active compounds read high | actives 1.3% (n = 310,000);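 active = compounds whose thallium flux B-score, printed positive for inhibition, exceeds three library SD while starting fluorescence stays within three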;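 also: channel opened by potassium depolarization with thallium stimulus after 20 min compound exposure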
A number is an active result; i = inactive; nt = not tested or not shown.

SMILES | KCNK3 inh | hERG protect | KCNK9 block | KCNQ1 act | KCNQ1 inh
O=C(/C=C/NNC(=O)c1ccccc1O)c1ccccc1 | i | i | i | i | i
Cc1ccc(-n2c(SCc3ccc([N+](=O)[O-])cc3)nc3ccccc3c2=O)cc1 | i | i | i | i | i
Cc1cccc(C)c1OCc1cc(C(=O)N2CCCCCCC2)no1 | i | i | i | i | i
COc1cc(NC(=O)CSc2nccc(C)n2)c(C)cc1[N+](=O)[O-] | i | i | i | i | i
O=[N+]([O-])c1cccc(-c2ccc(/C=N/Nc3nc(N4CCCCC4)nc(N4CCCCC4)n3)o2)c1 | i | i | i | i | 7
Fc1ccccc1N1CCN(c2nc(-c3cccs3)nc3ccccc23)CC1 | i | i | -7.6 | i | i
COc1cc(C(=O)OCC(=O)N(CC(C)C)C2CCS(=O)(=O)C2)cc(OC)c1C (stereo unspecified) | i | nt | nt | nt | nt
Cc1ccc(S(=O)(=O)NC(C)C(c2cccs2)N2CCN(C)CC2)cc1 (stereo unspecified) | i | i | i | i | i
CCN1C(=O)[C@H]2[C@H]3CN=C(SC)N3[C@@](CC)(C(=O)OC)[C@H]2C1=O | i | nt | nt | nt | nt
COC(=O)c1sc(NC(=S)NC(=O)c2ccccc2)nc1C | i | i | i | i | i
O=C(Nc1ccc(F)cc1)C1CCC(N2C(=O)c3ccccc3C2=O)CC1 (stereo unspecified) | i | i | i | i | i
O=C(CSc1nc2nc(-c3cccs3)cc(C(F)(F)F)c2c(=O)[nH]1)Nc1ccc(F)c(F)c1 | i | i | i | i | 7
Cc1[nH]n(-c2nc(-c3ccc(Cl)cc3)cs2)c(=O)c1N=Nc1ccc(O)cc1 | i | i | i | i | 8
COC(=O)c1ccc(N2C(=O)CC(SCC(=O)Nc3ccc(OC)cc3)C2=O)cc1 (stereo unspecified) | i | i | i | i | i
CC(Oc1ccc(Cl)cc1Cl)C(=O)Nc1ccc2oc(-c3ccncc3)nc2c1 (stereo unspecified) | -10 | i | i | i | i
Cc1cc(C(C#N)c2ccc(Cl)cc2)c(Cl)cc1NC(=O)c1cc(I)cc(I)c1O (stereo unspecified) | i | i | i | 8 | i
O=C(N/N=C/c1cc([N+](=O)[O-])ccc1N1CCCCCC1)c1ccccn1 | i | i | i | i | i
CC1(C)C(=O)Nc2ccccc2N1C(=O)COC(=O)c1ccc(NC(N)=O)cc1 | i | nt | nt | nt | nt
COC(=O)c1ccc(NC(=O)Nc2ccc(F)c(Cl)c2)cc1 | i | i | i | i | 6
CCOC(=O)c1cc(-c2ccccc2)sc1NC(=O)C(C)Sc1nnc(C)s1 (stereo unspecified) | i | i | -7.03 | i | i
O=C(COc1ccc2ccccc2c1)NNC(=O)C(=O)Nc1ccccc1 | i | 45 | i | 35 | i
CCOC(=O)CCCCCC(=O)Nc1ccc2c(c1)C(=O)N([C@H](C)CO)C[C@@H](C)[C@H](CN(C)Cc1ccc3c(c1)OCO3)O2 | i | nt | nt | nt | nt
CCCOc1ccc(C2=CC(=O)C[C@H](c3ccc(OC)cc3)C2)cc1 | i | nt | nt | nt | nt
COc1cccc(OC)c1OCC(O)CN1CCN(c2ccccc2)CC1 (stereo unspecified) | i | i | i | i | i
CCOC(=O)C1(CCOc2ccccc2)CCN(Cc2ccc(O)c(OC)c2)CC1 | i | i | i | i | i
SMILES | KCNK3 inh | hERG protect | KCNK9 block | KCNQ1 act | KCNQ1 inh
Cc1ccc(C(=O)N/N=C(/CC(=O)c2cccs2)C(F)(F)F)cc1 | i | 16 | i | 13 | i
O=C(NC(=S)NNC(=O)[C@H]1C[C@@H]1c1ccccc1)c1ccc(F)cc1 | i | i | i | i | 6
CC(C)c1ccc2c(c1)CCC1C(C)(CN)CCCC21C (stereo unspecified) | i | i | i | i | 9
O=C(/C=C/c1ccc(Br)o1)NCc1ccccc1 | i | i | -6.8 | i | i
CN(C(=S)NC(=O)c1ccc(F)cc1)C1CCCCC1 | i | i | i | 8 | i
c1ccc2c(N3CCCCCC3)nc(-c3ccncc3)nc2c1 | i | i | -6.6 | i | i
Cc1ccc(C(C[N+](=O)[O-])c2c(N)n(C)c(=O)n(C)c2=O)cc1 (stereo unspecified) | i | i | i | i | i
Cc1ccccc1OCC(=O)Nc1cccc(C(=O)O)c1 | i | 5.5 | i | i | i
COc1cc(C(C)=O)ccc1OCC(=O)Nc1ccccc1N1CCCCC1 | i | i | i | i | i
Cc1ccc(-c2csc(NC(=O)Cc3ccc(F)cc3)n2)o1 | i | i | i | 14 | i
Cn1c(N/N=C\c2cccc(O)c2)cc(=O)n(C)c1=O | i | i | i | i | i
O=C(OCC#CCSc1nnc(-c2cccc3ccccc23)o1)c1cc2ccccc2o1 | i | nt | nt | nt | nt
Cc1ccc(C(=O)OCC(=O)NC2CCCCC2)cc1S(=O)(=O)N1CCCCC1 | i | nt | nt | nt | nt
COc1nc(-c2ccccc2)cc(C(F)(F)F)n1 | i | 4.7 | i | i | i
Cc1cc(C)n2nc[n+](C)c2n1 | i | i | i | i | i
CCN(C(=O)COC(=O)CCc1ccc(OC)cc1)c1c(N)n(Cc2ccccc2)c(=O)[nH]c1=O | i | nt | nt | nt | nt
Clc1cccc(Cl)c1COc1ccccn1 | i | i | i | i | i
c1cncc(-c2nc(N3CCCCCC3)c3ccccc3n2)c1 | i | i | i | i | i
CC(=O)Nc1ccc2nc(-c3cccn3C)[nH]c2c1 | i | i | i | i | i
CCOC(=O)C1CCCN(c2c(C(=O)c3ccccc3)cnc3ccc(OC)cc23)C1 (stereo unspecified) | i | i | i | i | 6
COc1ccc(OC)c(NC(=O)NNC(=O)CCCOc2ccc(Cl)cc2C)c1 | i | i | i | i | i
COc1ccccc1C(=O)NC(=Nc1nc2ccccc2o1)NC(=O)c1ccccc1OC | i | i | -16 | i | i
O=C(Nc1ccc(Nc2ccccc2)cc1)c1ccc(Br)o1 | i | i | -7.7 | i | i
CCCOc1ccc(Cl)cc1/C=C1/C(=O)ON=C1C | i | i | i | i | i
CCCCN(CC)C(=O)c1cc2cc3ccc(OC)cc3nc2o1 | i | i | -6.7 | i | i
SMILES | KCNK3 inh | hERG protect | KCNK9 block | KCNQ1 act | KCNQ1 inh
Cc1cnc(NC(=O)Nc2ccc(OCc3ccccc3)cc2)c(Br)c1 | i | i | i | i | i
O=C(c1ccco1)N1CCN(S(=O)(=O)c2ccc(C3CCCCC3)cc2)CC1 | i | 8.2 | i | i | i
O=C1NC(=O)/C(=C/c2ccccc2Oc2ccc(Cl)cc2)S1 | i | i | i | i | 11
COc1cc(/C=C2/C(=O)N(c3ccc(Br)cc3)N=C2C)cc(OC)c1OC | i | i | i | i | 8
CCOC(=O)c1cc(C#N)c(SC)nc1-c1ccccc1 | i | i | i | i | i
CCOC(=O)[C@@H]1[C@H]2COc3ccccc3[C@H]2N2C(=O)N(c3ccc(C)cc3)C(=O)[C@]12C | i | i | -6.7 | i | i
CC(=O)Nc1ccccc1NC(=O)C/C(C)=N/NC(=O)c1cccnc1 | i | i | i | i | i
CC(C)C[C@@H](CO)N1CCN(CC(C)C)CCC1=O | i | 5.7 | i | i | i
